From PubChem BioAssay
OX1R antag-1: human HCRTR1 antagonism. AID 434989. 330,000 tested, 0.43% active. CHO/OX1R cells, Fluo-8 calcium fluorescence, orexin A. O43613. inhibition, % at 5 µM;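 active = inhibition above its plate's threshold, mean inhibition of all tested compounds on the plate plus 3 SD, cut at about 37% in these data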;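 note: 0% = orexin A challenge wells and 100% = SB-334867-A antagonist wells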
OXTR potentiate: potentiates the human oxytocin receptor response; CHO-OTR cells, Fluo-8 calcium fluorescence, potentiator mode; 0% = oxytocin EC15, 100% = EC100; activation, % at 3 µM; 320,000 tested, 0.061% active;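 active = activation above that plate's cutoff, the mean activation of tested compounds plus 3 SD, cut at about 6.6% in these data, passing the limit was not always enough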;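 note: 100% uses oxytocin at 75 nM as the full agonist control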
Target sequence (P30559 whole entry, looked up): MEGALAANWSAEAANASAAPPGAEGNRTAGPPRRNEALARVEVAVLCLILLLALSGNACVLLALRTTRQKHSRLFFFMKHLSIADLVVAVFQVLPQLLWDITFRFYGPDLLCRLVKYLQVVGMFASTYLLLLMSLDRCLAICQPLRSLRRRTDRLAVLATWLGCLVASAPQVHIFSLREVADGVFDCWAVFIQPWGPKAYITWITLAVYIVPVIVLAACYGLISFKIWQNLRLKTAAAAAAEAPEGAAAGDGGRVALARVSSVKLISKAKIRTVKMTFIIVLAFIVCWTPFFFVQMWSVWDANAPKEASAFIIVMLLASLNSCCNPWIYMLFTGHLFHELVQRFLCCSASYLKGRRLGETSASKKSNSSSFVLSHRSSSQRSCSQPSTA
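System: human OTR in CHO cells / Also added: sub-maximal oxytocin, roughly EC15 / Control set: EC15 oxytocin low, 75 nM oxytocin high / Schedule: 6 min compound pre-incubation at room temperature, 100 s kinetic read / Compound: single-point 3.0 µM / Replication: singlicate / Technique: Fluo-8 calcium dye fluorescence / Read-out basis: % activation of max/min ratio relative to oxytocin controls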
OXTR ag: human OXTR agonism. CHO-OTR cells, Fluo-8 calcium fluorescence; normalized: DMSO 0%, oxytocin 100%. AID 2435. P30559. activation, % at 3 µM. 320,000 tested, 0.32% active;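 active = activation above the mean of all tested compounds plus 3 SD, cutoff set per screening run, cut at about 20% in these data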;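 note: peak over basal fluorescence ratio from a 100 s FLIPR kinetic read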
CHO parental Ca: signal in parental CHO cells, OX1R antagonist counter-screen | 330,000 tested, 0.63% active | parental CHO-K1, ATP-induced calcium, Fluo-8 fluorescence | inhibition, % at 5.6 µM;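 active = inhibition above that plate's mean sample inhibition plus 3 SD, cut at about 26% in these data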;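 note: 0% = ATP-challenged DMSO wells and 100% = DMSO wells without ATP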
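Test system: untransfected parental CHO cell line. Compound: one dose, 5.6 µM nominal. Detection: intracellular calcium via Fluo-8 no-wash fluorescent dye. Measure: % inhibition. Benchmarks: ATP-challenged DMSO wells low, unchallenged DMSO wells high.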
OX1R antag-2: OX1R (human) antagonism | inhibition, % at 6.6 µM | 330,000 tested, 1.8% active | OX1R-expressing cells, FRET antagonist read-out | O43613; in the data active = inhibition mostly above about 38%, no sharp cut-off; inactive = mostly below about 40%;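 note: 0% = agonist challenge alone and 100% = reference antagonist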
V1aR counter: V1a receptor agonism, counter-screen for OXTR agonists. P37288. CHO-V1R cells, Fluo-8 calcium fluorescence, agonist mode; 0% DMSO, 100% 3 nM vasopressin. activation, % at 3 µM. 320,000 tested, 0.25% active. AID 2797;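 active = activation above the mean activation of all tested compounds plus 3 SD, per screening run, cut at about 20% in these data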;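 note: signal is peak over basal fluorescence ratio across a 100 second FLIPR read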
An asterisk follows results filed as active; . = no result given. Only some compounds are listed: those with a hit (about 2.6% of all), similar ones and a draw of the others.

SMILES | OX1R antag-1 | OXTR potentiate | OXTR ag | CHO parental Ca | OX1R antag-2 | V1aR counter
CCOC(=O)c1ccc2c(c1)n(CC)c(/C=C/N(C)c1ccccc1)[n+]2CC | -6.5 | -0.1 | -0.5 | -2.1 | 6.5 | -0.5
O=C(N/N=C/c1cc2c(cc1Br)OCO2)c1ccccn1 | -26.4 | -6.9 | -1.8 | -30.3 | 1.9 | 2.7
COc1ccc(NS(=O)(=O)c2cccc(C(=O)NCc3cccnc3)c2)cc1 | -12.1 | -7.2 | -0.5 | -23.7 | 5.5 | -0.2
C=CCn1c(CNC(=O)c2ccccc2F)nnc1SCC(=O)NC(C)c1ccccc1 (centres undefined) | -18.0 | -6.9 | -0.4 | -11.0 | 25.0 | 0.3
CC(C)CN(C(=O)COc1ccc(C(C)(C)C)cc1)C1CCS(=O)(=O)C1 (centres undefined) | -12.9 | -5.7 | 0.5 | -12.8 | 19.1 | 1.2
Cc1cc(OC(=O)c2cccc(Cl)c2)c([N+](=O)[O-])c(=O)[nH]1 | -0.6 | -1.7 | -0.6 | -3.4 | 2.7 | 0.0
Cc1cccc(Cn2cc(SCC(=O)Nc3nccs3)c3ccccc32)c1 | -20.1 | -8.6 | -1.2 | -16.9 | 34.2* | 0.0
COc1ccc2cc3cc(C(=O)NCc4ccco4)oc3nc2c1 | -20.8 | -4.2 | -1.8 | -6.7 | 53.8* | 0.8
C[C@@H](OC(=O)N1CCCCC1)[C@H]1O[C@]2(C)CCCC[C@H]1O2 | -4.9 | -1.7 | -0.1 | 2.6 | 5.8 | 0.9
Cc1ccc(NC(=S)NC2CCSc3ccccc32)cc1C (centres undefined) | 5.7 | -15.6 | -0.6 | 11.2 | 16.6 | 3.5
Cc1ccccc1NC(=O)CSc1nnc2ccc(-c3cccnc3)nn12 | -19.5 | -8.6 | 5.3 | -7.4 | 53.5* | 0.1
Cc1sc2ncnc(N3CCN(Cc4ccccc4)CC3)c2c1-c1ccc(F)cc1 | -58.1 | 2.2 | 0.3 | -27.4 | 22.4 | 0.1
O=C(NC(=S)NCCc1ccccn1)c1ccccc1 | -32.2 | -0.3 | 0.3 | -16.4 | 35.3 | 0.5
Cc1ccc(-c2nc3ccccc3[nH]2)cc1NC(=O)c1ccc2c(c1)OCO2 | -13.6 | -4.7 | 0.0 | -16.6 | 9.9 | 1.8
CSc1ccccc1C(=O)OCC(=O)Nc1ccc(N2CCOCC2)cc1 | -8.7 | -6.9 | 1.4 | -10.2 | 5.4 | 1.3
Cc1cc([N+](=O)[O-])ccc1NCc1ccc2ccccc2c1 | 23.4 | -5.5 | -0.9 | 1.6 | 3.0 | 0.7
Cc1ccc(C(=O)NCC(=O)NCc2ccc(Cl)cc2)s1 | 7.0 | -0.8 | -2.6 | -7.1 | 3.0 | -0.9
O=C(Nc1ccc([N+](=O)[O-])cc1)c1ccccc1F | -20.9 | -7.2 | 0.0 | -11.7 | 13.1 | 1.7
COc1ccc(NC(=O)C(C)Oc2ccc(/C(C)=N\O)cc2)cc1 (centres undefined) | 7.0 | -22.9 | 39.5* | 5.7 | 5.7 | 33.0*
CCSc1nnc2ccc(-c3ccc(OC)c(OC)c3)nn12 | -5.7 | -4.1 | -2.3 | -7.7 | 39.2* | -1.2
CCOC(=O)c1cnc2sc3c(n2c1=O)CCCC3 | 34.7 | -8.5 | -1.1 | 43.3* | 57.5 | -1.2
Cc1ccc(C(=O)Nc2ccccc2C(=O)NC(Cc2c[nH]c3ccccc23)C(=O)O)cc1 (centres undefined) | -19.9 | -12.9 | -1.2 | -20.2 | 49.9* | 0.3
CCc1cccc(NC(=O)CCCn2nc(CC)n3c(cc4occc43)c2=O)c1 | -14.0 | -18.9 | -0.6 | -21.9 | 42.5* | -0.6
Cc1cc(C)c2sc(NC(=O)C3=COCCO3)nc2c1 | -14.6 | -2.2 | -0.1 | -12.5 | 39.5 | 0.8
CCOc1ccc(CCNC(=O)c2ccc3c(=O)[nH]c4c(C(=O)NC(C)C)sc(=S)n4c3c2)cc1 | -22.8 | -10.5 | 0.8 | -12.5 | 10.5 | 3.5
SMILES | OX1R antag-1 | OXTR potentiate | OXTR ag | CHO parental Ca | OX1R antag-2 | V1aR counter
CC1(C)N([O-])C(c2cccs2)=C[N+]1=O | -5.4 | 2.3 | 2.8 | 28.9* | 6.7 | 0.7
O=C(O)c1ccc(N2C(=O)c3cccnc3C2=O)cc1 | 8.7 | -2.4 | 0.3 | -4.5 | 11.1 | 0.2
Cc1ccc(S(=O)(=O)Nc2ccc(NC(=O)c3c(F)c(F)c(F)c(F)c3F)cc2)cc1 | 69.1* | -17.2 | 36.7* | 43.8* | -6.0 | 27.3*
Cc1ccc(S(=O)(=O)N2CCCCC2C(=O)Nc2nncs2)cc1 (centres undefined) | -13.3 | -5.4 | -0.2 | -17.4 | 4.1 | 1.4
O=C(COc1ccccc1/C=C1\SC(=O)NC1=O)Nc1ccc(F)cc1 | -21.7 | 0.1 | 0.0 | -4.0 | 76.6* | 5.3
O=C(Nc1ccccc1F)c1ccc([N+](=O)[O-])s1 | -2.1 | -6.8 | -0.9 | 2.2 | 38.5* | 1.0
COc1ccc(NC(=S)N2CCc3ccccc32)cc1OC | -17.8 | -2.2 | -0.1 | -11.6 | 35.9 | 0.4
Cc1c(N2C(=O)/C(=C\c3ccc(N(C)C)cc3)N(C)C2=S)c(=O)n(-c2ccccc2)n1C | 24.3 | -6.2 | 10.4 | 18.7 | 64.4* | 7.7
NC1=NC(=O)/C(=C/c2cn(CCC(=O)O)nc2-c2ccc(Cl)cc2)S1 | -9.7 | 2.5 | 0.9 | 3.4 | 32.9 | 0.4
CC(C)OCCCNc1nc(-c2ccccc2)nc2ccccc12 | 23.3 | -20.5 | -2.3 | -17.2 | 51.5* | 1.9
C=CCNC(=O)COC(=O)c1ccc(Sc2nncn2C)c([N+](=O)[O-])c1 | -22.6 | -2.9 | -0.5 | 5.0 | 72.7* | -0.5
CCOC(=O)C1CCN(c2nc(-c3ccccc3)nc3c2oc2ccccc23)CC1 | -31.0 | -4.2 | 0.8 | -10.8 | 19.5 | -0.6
COc1ccc(S(=O)(=O)N(NC2=NS(=O)(=O)c3ccccc32)C(=O)C(C)C)cc1 | -7.1 | -4.2 | -0.9 | 0.8 | 10.6 | 0.2
N#C/C(=C\c1c(F)cccc1Cl)c1nn(-c2ccccc2)c(-n2cccc2)c1C#N | -14.2 | -3.2 | 1.5 | -19.3 | 36.0* | 0.9
CC1=CN(S(=O)(=O)c2ccc(C)cc2)C[C@@H]2[C@H]3CC[C@H](C3)[C@H]12 | 4.1 | . | . | -24.1 | 5.0 | .
O=C(COc1ccccc1Cl)c1ccc2c(c1)CCCC2 | -28.0 | -8.0 | 0.0 | 28.3* | 22.8 | 0.4
CCOc1cc(S(=O)(=O)Nc2ccc(CC)cc2)ccc1Cl | -2.9 | -10.4 | -0.5 | 41.9* | 12.3 | 0.5
COc1cccc2cc(C(=O)OCC(=O)N3CC(C)OC(C)C3)c(=O)oc12 (centres undefined) | 1.3 | -4.9 | 1.1 | -10.6 | 53.2* | 15.4
NS(=O)(=O)c1ccc(Nc2ccccc2)c([N+](=O)[O-])c1 | -5.9 | -10.9 | 1.6 | 1.8 | 29.4 | 4.3
COCCN(CC(=O)Nc1ccccc1C(F)(F)F)C(=O)/C=C/c1cc(Cl)c2c(c1)OCO2 | -16.7 | -6.5 | 1.4 | -36.7 | 0.1 | 3.5
CN(Cc1ccccc1)S(=O)(=O)c1ccc(NS(=O)(=O)Cc2ccccc2)cc1 | 41.9* | -13.6 | 7.1 | 40.3* | 43.5* | 7.5
